Test [1] has as its target T1, Chloroquine resistance transporter (Plasmodium falciparum) (UniProt Q9N623).
T1 sequence (whole entry): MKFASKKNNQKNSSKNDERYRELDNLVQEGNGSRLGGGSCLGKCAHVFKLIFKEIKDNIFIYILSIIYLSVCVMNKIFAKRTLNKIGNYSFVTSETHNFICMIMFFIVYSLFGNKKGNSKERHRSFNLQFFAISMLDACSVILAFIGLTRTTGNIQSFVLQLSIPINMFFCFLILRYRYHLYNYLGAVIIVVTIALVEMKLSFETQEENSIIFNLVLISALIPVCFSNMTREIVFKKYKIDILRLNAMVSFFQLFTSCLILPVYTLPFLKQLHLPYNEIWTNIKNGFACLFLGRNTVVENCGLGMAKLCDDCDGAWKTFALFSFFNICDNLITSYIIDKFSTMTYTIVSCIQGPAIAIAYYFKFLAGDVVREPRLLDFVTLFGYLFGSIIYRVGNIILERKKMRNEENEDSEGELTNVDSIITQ
Description: Inhibition of CTR in Plasmodium falciparum C2GC03 expressing wild-type pfcrt allele assessed as increase of accumulation of [3H]-chloroquine level at 1 uM after 1 hr. An outline of the steps:
(§1)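 Isogenic pfcrt transfectant lines C2GCO3 (wild-type allele), C4Dd2 and C67G8 (CQ-resistance alleles from Dd2 or 7G8). CQ accumulation ratio measured with and without reverser. Expressed as fold increase in accumulation ratio over control.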

The target in test [2] is T1, Chloroquine resistance transporter (Plasmodium falciparum). Description: Inhibition of chloroquine-sensitive Plasmodium falciparum D10 CRT expressed in Xenopus laevis oocytes plasma membrane assessed as reduction of [3H]-chloroquine transportation at 100 uM after 1 to 2 hrs. It counts as cell-based. An outline of the steps:
(§2)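 Xenopus oocytes expressing PfCRT of the CQ-resistant (PfCRTCQR) or CQ-sensitive (PfCRTCQS) form. [3H]CQ uptake measured in the presence of reverser at 100 μM extracellular.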

Test [3] has the same target. Description: Inhibition of chloroquine-resistant Plasmodium falciparum Dd2 CRT expressed in Xenopus laevis oocytes plasma membrane assessed as reduction of [3H]-chloroquine transportation at 100 uM after 1 to 2 hrs. The class given is cell-based. The method in brief: as §2
The target is the same in test [4]. Description: Inhibition of CTR in Plasmodium falciparum C4Dd2 expressing chloroquine-resistance-conferring pfcrt alleles assessed as increase of accumulation of [3H]-chloroquine level at 1 uM after 1 hr relative to control. An outline of the steps:
as §1

For test [5] the target is unchanged. Description: Inhibition of CTR in Plasmodium falciparum C67G8 expressing chloroquine-resistance-conferring pfcrt alleles assessed as increase of accumulation of [3H]-chloroquine level at 1 uM after 1 hr relative to control. The method in brief:
as §1

Test [6] has as its system Plasmodium falciparum. Description: Antiplasmodial activity against Plasmodium falciparum C4Dd2 expressing chloroquine-resistance-conferring pfcrt alleles assessed as parasite growth at 800 nM after 72 hrs by SYBR Green I-based fluorescence assay relative to control. It counts as functional. An outline of the steps:
(§3)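 Isogenic pfcrt transfectant lines (C2GCO3 wild-type allele; C4Dd2 and C67G8 carrying CQ-resistance-conferring alleles from Dd2 or 7G8). Parasite proliferation measured in the absence of CQ with test compound at 800 nM and expressed relative to untreated control.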

Test [7] concerns Plasmodium falciparum. The test can be described thus: Response modification index, ratio of IC50 for Plasmodium falciparum C67G8 expressing chloroquine-resistance-conferring pfcrt alleles in presence of drug to IC50 for Plasmodium falciparum C67G8 expressing chloroquine-resistance-conferring pfcrt alleles in absence of 800 nM of drug. It counts as functional. An outline of the steps: (§4)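 Proliferation assays on isogenic pfcrt transfectant lines (C4Dd2, C67G8). CQ IC50 determined with and without 800 nM test compound. RMI calculated as CQ IC50 with compound divided by CQ IC50 without compound.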

Test [8] has as its target Chloroquine resistance transporter (Plasmodium falciparum, UniProt Q9N623). The test can be described thus: Inhibition of chloroquine-resistant Plasmodium falciparum Dd2 CRT expressed in Xenopus laevis oocytes plasma membrane assessed as reduction of [3H]-chloroquine transportation after 1 to 2 hrs. It counts as cell-based. The method in brief:
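Xenopus oocytes expressing PfCRTCQR. Inhibition of [3H]CQ uptake measured over a range of reverser concentrations. IC50 derived from concentration-response data, reported as mean ± SEM.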

Test [9] deals with Plasmodium falciparum. The test can be described thus: Antiplasmodial activity against Plasmodium falciparum C67G8 expressing chloroquine-resistance-conferring pfcrt alleles assessed as parasite growth at 800 nM after 72 hrs by SYBR Green I-based fluorescence assay relative to control. It counts as functional. An outline of the steps: as §3
The test system of test [10] is Plasmodium falciparum. The test can be described thus: Response modification index, ratio of IC50 for Plasmodium falciparum C4Dd2 expressing chloroquine-resistance-conferring pfcrt alleles in presence of drug to IC50 for Plasmodium falciparum C4Dd2 expressing chloroquine-resistance-conferring pfcrt alleles in absence of 800 nM of drug. The class given is functional. The method in brief:
as §4

Test [11] relates to Plasmodium falciparum. Description: Antiplasmodial activity against Plasmodium falciparum C2GC03 expressing wild-type pfcrt allele assessed as parasite growth at 800 nM after 72 hrs by SYBR Green I-based fluorescence assay relative to control. It counts as functional. The method in brief: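 Isogenic pfcrt transfectant parasite line C2GCO3 (wild-type pfcrt allele) was grown in a proliferation assay with the test compound at 800 nM and no chloroquine. Proliferation is expressed relative to untreated control.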

In test [12] the test system is Plasmodium falciparum. Description: Response modification index, ratio of IC50 for Plasmodium falciparum C2GC03 expressing wild-type pfcrt allele in presence of drug to IC50 for Plasmodium falciparum C2GC03 expressing wild-type pfcrt allele in absence of 800 nM of drug. The class given is functional. The method in brief:
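In a parasite proliferation assay on the isogenic pfcrt transfectant line C2GCO3 (wild-type allele), chloroquine IC50 was measured with and without the test compound at 800 nM. RMI is chloroquine IC50 with the compound divided by chloroquine IC50 without it.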

Molecules are shown by their SMILES. Calls of active or inactive are those of the source. The rule behind the calls is not given here.

Turning to `CN(C)CC/C=C(/c1cccc(Cl)c1)c1ccccn1`, the inhibition result in [1], in [2] and in test [3] was “inactive” throughout.
For the molecule `CN(C)CCC(c1ccc(Cl)cc1)c1ccccn1` (stereo in doubt; form 2), in test [1], the inhibition entry is “inactive”.
On to `N#C/C=C(\c1ccccc1)c1ccccn1`, for which the inhibition entry in test [4], in [1], in test [5], in test [2] and in [3] was “inactive” throughout.
Regarding `CN(C)CCCCC(c1ccc(Cl)cc1)c1ccccn1` (racemic), the fold change (FC) worked out at 2.4 in test [4] and 1.8 in [5]. The Activity is on record as 74% in the test with Plasmodium falciparum [6], 79% with Plasmodium falciparum [9] and 100% in the test with Plasmodium falciparum [11]. Also, the results for the “Ratio IC50” value in the test on Plasmodium falciparum [7], with Plasmodium falciparum [10] and in the test on Plasmodium falciparum [12] were 0.39, 0.28 and 0.92, respectively. Moreover, the IC50 in test [8] came to 180 µM. For the same molecule, the inhibition result in test [1], in test [2] and in test [3] was “inactive” throughout.
As for `CN(C)CCC/C=C(\c1ccc(Cl)cc1)c1ccccn1`, the inhibition result in test [1], in test [2] and in [3] was “inactive” throughout.
In the case of `CN(C)CC/C=C(/c1ccccn1)c1ccccc1Cl`, the inhibition entry in test [1], in test [2] and in [3] was “inactive” throughout.
For `CN(C)CCCC(c1ccccn1)c1ccccc1Cl` (racemic), the inhibition result in [1], in test [2] and in [3] was “inactive” each time.
With `CCN(CC)CCC(c1ccc(Cl)cc1)c1ccccn1` (racemic), the inhibition entry in [1], in [2] and in test [3] was “inactive” each time.
Regarding `CN(C)CC/C=C(\c1ccc(Cl)cc1)c1ccccn1`, the inhibition result in [1], in test [2] and in test [3] was “inactive” in each case.
In the case of `CN(C)CCCC(c1cccnc1)c1cccc(Cl)c1` (racemic), the inhibition result in test [1], in test [2] and in test [3] was “inactive” in each case.
Regarding `CN(C)CCCC(c1cccc(Cl)c1)c1cnccn1` (racemic), the inhibition result in test [1], in test [2] and in test [3] was “inactive” in each case.
For the molecule `COc1ccc(CCN(C)CCCC(C#N)(c2ccc(OC)c(OC)c2)C(C)C)cc1OC` (stereo unspecified), the fold change (FC) came out at 3.1 in test [4] and 1.9 in [5]. Also, the Activity in the test with Plasmodium falciparum [6] worked out at 46%; in the test on Plasmodium falciparum [9] it was 55%; in the test on Plasmodium falciparum [11] it was 43%. Moreover, the inhibition entry in [1] is “inactive”. Moreover, in test [3], the inhibition entry is “Active”.
Consider `CN(C)CCCC(c1ccncc1)c1cccc(Cl)c1` (racemic), for which the inhibition entry in [1], in test [2] and in [3] was “inactive” throughout.
In the case of `CN(C)CCC(c1cccc(Cl)c1)c1ccccn1` (racemic), the Activity in the test on Plasmodium falciparum [6] stood at 75%; in the test on Plasmodium falciparum [9], 74%; in the test with Plasmodium falciparum [11] it was 99%. Moreover, the “Ratio IC50” value with Plasmodium falciparum [7] stood at 0.35; with Plasmodium falciparum [10] it was 0.27; in the test on Plasmodium falciparum [12], 0.99. Moreover, the IC50 in [8] turned out to be 63 µM. Moreover, the inhibition entry in test [1], in [2] and in test [3] was “inactive” in each case.
On to `CN(C)C/C=C(\c1cccc(Cl)c1)c1ccccn1`, for which the inhibition result in test [1], in test [2] and in [3] was “inactive” throughout.
In the case of `CN(C)CCCC(c1ccc(Cl)cc1)c1ccccn1` (racemic), the inhibition entry in test [1], in [2] and in test [3] was “inactive” each time.
`CN(C)CCC/C=C(/c1ccc(Cl)cc1)c1ccccn1`: the inhibition result in [1], in test [2] and in test [3] was “inactive” in each case.
As to `N#C/C=C(/c1ccccc1)c1ccccn1`, the inhibition entry in test [1], in test [2] and in [3] was “inactive” each time.
In the case of `CCN(CC)C/C=C(/c1ccc(Cl)cc1)c1ccccn1`, the inhibition entry in test [2] and in test [3] was “inactive” in each case.
Consider `CN(C)CCC(c1ccc(Cl)cc1)c1ccccn1` (stereo in doubt; form 1) [CHLORPHENIRAMINE], for which the Activity is 78% with Plasmodium falciparum [6], 76% in the test on Plasmodium falciparum [9] and 97% with Plasmodium falciparum [11]. Also, the “Ratio IC50” value was 0.37 with Plasmodium falciparum [7], 0.24 in the test on Plasmodium falciparum [10] and 1.09 in the test with Plasmodium falciparum [12]. Also, the IC50 in [8] stood at 54 µM.
On to `CN(C)C/C=C(/c1cccc(Cl)c1)c1ccccn1`, for which the inhibition entry in test [1], in [2] and in test [3] was “inactive” throughout.
For `CN(C)CCC(c1ccc(Cl)cc1)c1ccccn1` (stereo in doubt; form 1), the fold change (FC) in test [4] stood at 2.7; in test [5], 2. Also, in [1], the inhibition entry is “inactive”. Besides, the inhibition result in [3] is “Active”.
As for `COc1cc(NC(C)CCCN)c2ncccc2c1` (stereo unspecified) [PRIMAQUINE], the IC50 in test [8] came out at 68 µM. Also, the inhibition result in [3] is “Active”.
For `CN(C)CC/C=C(\c1cccc(Cl)c1)c1ccccn1`, the inhibition result in test [1], in test [2] and in test [3] was “inactive” each time.
With `CN(C)CCCC(c1ccccc1)c1ccccn1` (racemic), the inhibition result in [1], in test [2] and in [3] was “inactive” each time.
Turning to `CN(C)CCCCCC(c1ccc(Cl)cc1)c1ccccn1` (racemic), the inhibition entry in [1], in [2] and in test [3] was “inactive” throughout.
For `CN(C)CC/C=C(/c1ccc(Cl)cc1)c1ccccn1`, the inhibition result in [1], in test [2] and in [3] was “inactive” in each case.
Consider `CC(CN1c2ccccc2Sc2ccccc21)N(C)C` (stereo unspecified) [PROMETHAZINE], for which the 50% inhibitory concentration (IC50) in [8] was determined as 85 µM. Also, the inhibition result in test [3] is “Active”.

For the origin of these results see ChEMBL document CHEMBL3286244, “Chlorpheniramine Analogues Reverse Chloroquine Resistance in Plasmodium falciparum by Inhibiting PfCRT” (ACS Med Chem Lett, 2014).
